Assay results published in ChEMBL document CHEMBL1124326, “Synthesis and P-388 antitumor properties of the four diastereomeric 1-hydroxy-3,4-diaminocyclohexane-Cl2PtII complexes” (J Med Chem, 1989).
Several values for one entry are separate records, joined by “and”; a condition that tells them apart may be missing. Identical values can stand only once.

Key:
Format in all cases: functional, organism-based
Mus musculus [1] = assay: Antineoplastic activity in P-388-infected CDF1 mice, administered intraperitoneally at a dose (10 mg/kg), calculated as Percent treated /control (T/C).
In short: (§1)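 P-388 leukaemia cells (1 × 10^6 per animal) implanted into the peritoneal cavity of CDF1 recipient mice. Drug reconstituted in 0.3% Klucel and given ip on a day 1 schedule. Survival checked daily for at least 30 days; survival time expressed as percent treated/control (T/C).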

Mus musculus [2] = assay: Antineoplastic activity in P-388-tumor cell infected CDF1 mice, administered intraperitoneally at a dose (10 mg/kg), calculated as Median survival time (MST); in short: as §1
Mus musculus [3] = assay: Antineoplastic activity in P-388-tumor cell infected CDF1 mice, administered intraperitoneally at a dose (1.5 mg/kg), calculated as Median survival time (MST); in short: as §1
Mus musculus [4] = assay: Antineoplastic activity in P-388-tumor cell infected CDF1 mice, administered intraperitoneally at a dose (3mg/kg), calculated as Median survival time (MST); in short: as §1
Mus musculus [5] = assay: Antineoplastic activity in P-388-infected CDF1 mice, administered intraperitoneally at a dose (1.5 mg/kg), calculated as Percent treated /control (T/C).; in short: as §1
Mus musculus [6] = assay: Antineoplastic activity in P-388-tumor cell infected CDF1 mice, administered intraperitoneally at a dose (6 mg/kg), calculated as Median survival time (MST); in short: as §1
Mus musculus [7] = assay: Antineoplastic activity in P-388-infected CDF1 mice, administered intraperitoneally at a dose (3mg/kg), calculated as Percent treated /control (T/C).; in short: as §1
Mus musculus [8] = assay: Antineoplastic activity in P-388-infected CDF1 mice, administered intraperitoneally at a dose (6 mg/kg), calculated as Percent treated /control (T/C).; in short: as §1

| Substance | T/C (Mus musculus [1]) | MST (Mus musculus [2]) | MST (Mus musculus [3]) | MST (Mus musculus [4]) | T/C (Mus musculus [5]) | MST (Mus musculus [6]) | T/C (Mus musculus [7]) | T/C (Mus musculus [8]) |
| --- | --- | --- | --- | --- | --- | --- | --- | --- |
| 1-Hydroxy-3,4-diaminocyclohexane-Cl2-Platinum II Complex | 161% and 141% | 15.8 days and 13.8 days | – | – | – | – | – | – |
| CISPLATIN | – | – | 15.5 days | 18.5 days | 158% | 24.5 days | 188% | 249% |
